For five compounds, IC50, ED50 and inhibition in vivo results are on record in ChEMBL document CHEMBL1133218, “N-[(R,R)-(E)-1-(4-chloro-benzyl)-3-(2-oxo-azepan-3-ylcarbamoyl)-allyl]-N-methyl-3,5-bis-trifluoromethyl-benzamide: an orally active neurokinin NK1/NK2 antagonist” (Bioorg Med Chem Lett, 2000).

For one assay, the target named is T1, Substance-K receptor (Homo sapiens, UniProt P21452).
T1 sequence (P21452 whole entry): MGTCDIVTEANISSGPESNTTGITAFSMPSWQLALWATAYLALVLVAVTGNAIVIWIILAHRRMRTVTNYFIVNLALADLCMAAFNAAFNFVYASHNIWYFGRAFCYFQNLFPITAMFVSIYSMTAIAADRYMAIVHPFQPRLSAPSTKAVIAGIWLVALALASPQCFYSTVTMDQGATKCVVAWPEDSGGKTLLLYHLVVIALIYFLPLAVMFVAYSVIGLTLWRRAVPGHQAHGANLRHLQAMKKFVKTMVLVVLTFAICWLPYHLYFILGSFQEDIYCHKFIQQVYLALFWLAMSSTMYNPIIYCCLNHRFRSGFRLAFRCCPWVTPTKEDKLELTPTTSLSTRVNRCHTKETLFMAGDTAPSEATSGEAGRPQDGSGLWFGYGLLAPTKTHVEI
The experiment in a line: In vitro inhibition of [125I]NKA binding to transfected Chinese hamster ovary cells (CHO cells) expressing recombinant human Tachykinin receptor 2. The assay is classed as cell-based. The method in brief: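 Binding of 0.05 nM [125I]-NKA (2200 Ci/mmol) to 3×10^5 hNK2-transfected CHO cells in 20 mM HEPES pH 7.4 with 2 mM MnSO4 and 6 mM MgCl2, across a range of drug concentrations. Incubated 20 min at room temperature. Nonspecific binding taken with 50 nM NKA. Rapid filtration, 4 washes in ice-cold Tricine, filter radioactivity by scintillation counting, triplicates.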

In assay [1] the test system is Cavia porcellus. The experiment in a line: In vivo inhibition against beta-Ala8-NKA-induced bronchoconstriction in guinea pig at 4 h. The format is functional.
Assay [2] concerns Cavia porcellus. The experiment in a line: In vivo inhibition against Sar9SP-induced bronchoconstriction in guinea pigs at 1 mg/kg for 12 h. The format is functional.
Assay [3] deals with Cavia porcellus. Kind of assay: In vivo inhibition against Sar9SP-induced bronchoconstriction in guinea pigs at 2 h. The assay is classed as functional.
The test system of assay [4] is Cavia porcellus. Kind of assay: In vivo inhibition against Sar9SP-induced bronchoconstriction in guinea pigs at 4 h. The format is functional.
Assay [5] has as its system Cavia porcellus. The experiment in a line: In vivo inhibition against beta-Ala8-NKA-induced bronchoconstriction in guinea pig at 2 h. The format is functional.

For `CN(C(=O)c1cc(C(F)(F)F)cc(C(F)(F)F)c1)[C@H](/C=C/C(=O)N[C@H]1CCCCNC1=O)Cc1ccc(Cl)cc1`, the concentration for half-maximal inhibition (IC50) at Substance-K receptor turned out to be 0.3 µM.
Still for that read-out and setting: then `CN(C(=O)c1cc(C(F)(F)F)cc(C(F)(F)F)c1)[C@H](/C=C/C(=O)N[C@@H]1CCCCNC1=O)Cc1ccc(Cl)cc1`, with 0.123 µM; and `CN(C(=O)c1cc(C(F)(F)F)cc(C(F)(F)F)c1)C(/C=C/C(=O)NC1CCCCNC1=O)Cc1ccc(Cl)cc1` (mixture of isomers), with 0.055 µM.
For `CN(C(=O)c1cc(C(F)(F)F)cc(C(F)(F)F)c1)[C@@H](/C=C/C(=O)N[C@@H]1CCCCNC1=O)Cc1ccc(Cl)cc1`, the ED50 amounted to 0.73 mg/kg with Cavia porcellus [1], 0.036 mg/kg with Cavia porcellus [3], 0.03 mg/kg with Cavia porcellus [4] and 0.9 mg/kg in the assay with Cavia porcellus [5]. The same compound yielded an inhibition in vivo at 1 mg/kg in the assay with Cavia porcellus [2] of 85%. Further, at Substance-K receptor, the concentration for half-maximal inhibition (IC50) is 0.024 µM.
With `CN(C(=O)c1cc(C(F)(F)F)cc(C(F)(F)F)c1)[C@@H](/C=C/C(=O)N[C@H]1CCCCNC1=O)Cc1ccc(Cl)cc1` (mixture of isomers), the IC50 on Substance-K receptor came out at 0.12 µM.

The term IC50 denotes the point on the concentration scale where inhibition reaches its midpoint. By ED50 is commonly meant the dose that gives a 50% effect, or the effect in half of the subjects. The low end stands for an effect at a small dose, the high end for a need for a large dose. The term inhibition in vivo denotes the drop in the measured response relative to a control, in per cent. A higher inhibition in vivo goes with a strong effect.
